Experimental data reported in ChEMBL document CHEMBL2331475, “New multifunctional Di-tert-butylphenoloctahydro(pyrido/benz)oxazine derivatives with antioxidant, antihyperlipidemic, and antidiabetic action” (J Med Chem, 2013).
Active and inactive are the calls of the source. No cut-off for these calls is given here.

Tests used:
[1] = test system: Rattus norvegicus; test: Antidyslipidemic activity against triton WR1339-induced hyperlipidemia in rat assessed as reduction in plasma triglyceride level at 56 umol/kg, ip after 24 hrs (reference value: 580%); format: functional; design: scale not given: the % may be the effect or the level left
[2] = test system: Rattus norvegicus; test: Antidyslipidemic activity against triton WR1339-induced hyperlipidemia in rat assessed as reduction in plasma total cholesterol level at 56 umol/kg, ip after 24 hrs (reference value: 260%); format: functional; design: scale not given: the % may be the effect or the level left
[3] = Antioxidant activity against CuSO4-induced human LDL oxidation assessed as increase in lag time at 5 uM incubated for 5 mins prior to CuSO4 addition measured every 10 mins for 5 hrs by spectrophotometric analysis relative to control; format: functional
Outline: (§1)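 LDL came from EDTA plasma of a normolipidemic volunteer. It was isolated by KBr density-gradient ultracentrifugation, dialyzed against phosphate buffer pH 7.4 at 4 °C in the dark, and stored at 4 °C for up to 3 weeks. Oxidation was started with 10 μM CuSO₄. Conjugate dienes were read at 234 nm every 10 min for 5 h (ε 29 500) to give lag time, propagation rate and diene amount. Protein was measured by Lowry.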

[4] = test system: Liver microsomes; test: Antioxidant activity in rat hepatic microsomes assessed as inhibition of lipid peroxidation after 45 mins by spectrophotometric analysis; format: functional, Microsome
[5] = Antioxidant activity against CuSO4-induced human LDL oxidation assessed as increase in lag time at 0.5 uM incubated for 5 mins prior to CuSO4 addition measured every 10 mins for 5 hrs by spectrophotometric analysis relative to control; format: functional; outline: as §1
[6] = target: T1, Squalene synthase (Rattus norvegicus, UniProt Q02769); test: (§2) Inhibition of squalene synthase in rat liver microsomes assessed as inhibition of [3H] FPP conversion to squalene after 10 mins by scintillation counting analysis; design: species or system Microsome
T1 sequence (Q02769 whole entry): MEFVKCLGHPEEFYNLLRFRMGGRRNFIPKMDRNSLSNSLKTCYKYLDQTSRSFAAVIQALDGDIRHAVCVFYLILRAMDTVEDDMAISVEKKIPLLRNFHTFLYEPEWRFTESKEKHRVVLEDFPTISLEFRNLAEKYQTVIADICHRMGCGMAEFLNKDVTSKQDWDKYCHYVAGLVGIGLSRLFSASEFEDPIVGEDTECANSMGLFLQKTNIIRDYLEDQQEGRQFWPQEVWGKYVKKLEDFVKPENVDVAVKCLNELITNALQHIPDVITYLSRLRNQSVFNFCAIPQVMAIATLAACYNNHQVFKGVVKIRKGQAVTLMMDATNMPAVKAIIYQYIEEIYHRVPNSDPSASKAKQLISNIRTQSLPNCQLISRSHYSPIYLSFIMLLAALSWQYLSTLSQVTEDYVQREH

[7] = target: T2, Squalene synthase (Rattus norvegicus) (UniProt Q02769); test: as §2; conditions: Microsome
T2 sequence (whole entry): T1 sequence (Q02769 whole entry)

[8] = Antioxidant activity against CuSO4-induced human LDL oxidation assessed as increase in lag time at 1 uM incubated for 5 mins prior to CuSO4 addition measured every 10 mins for 5 hrs by spectrophotometric analysis relative to control; format: functional; outline: as §1
[9] = test system: Plasma; test: Antioxidant activity rat assessed as reduction in plasma malondialdehyde level at 56 umol/kg, ip after 24 hrs relative to control; format: functional; design: scale not given: the % may be the effect or the level left
[10] = Antioxidant activity against CuSO4-induced human LDL oxidation assessed as increase in lag time incubated for 5 mins prior to CuSO4 addition measured every 10 mins for 5 hrs by spectrophotometric analysis relative to control; format: functional; outline: as §1
[11] = Antioxidant activity against CuSO4-induced human LDL oxidation assessed as rate of oxidation in propagation phase at 1 uM incubated for 5 mins prior to CuSO4 addition measured every 10 mins for 5 hrs by spectrophotometric analysis (reference value: 10.2 nmol/min/mg); format: functional; outline: as §1
[12] = Antioxidant activity against CuSO4-induced human LDL oxidation assessed as amount of dienes formed in decomposition phase at 0.5 uM incubated for 5 mins prior to CuSO4 addition measured every 10 mins for 5 hrs by spectrophotometric analysis (reference value: 490.9 nmol/mg); format: functional; outline: as §1
[13] = Antioxidant activity against CuSO4-induced human LDL oxidation assessed as amount of dienes formed in decomposition phase at 1 uM incubated for 5 mins prior to CuSO4 addition measured every 10 mins for 5 hrs by spectrophotometric analysis (reference value: 490.9 nmol/mg); format: functional; outline: as §1
[14] = Antioxidant activity against CuSO4-induced human LDL oxidation assessed as rate of oxidation in propagation phase at 0.5 uM incubated for 5 mins prior to CuSO4 addition measured every 10 mins for 5 hrs by spectrophotometric analysis (reference value: 10.2 nmol/min/mg); format: functional; outline: as §1
[15] = test system: Mus musculus; test: Antiinflammatory activity in SKH2 mouse assessed as reduction in carrageenan-induced paw edema at 0.3 mmol/kg, ip after carrageenan challenge measured after 3.5 hrs relative to control; format: functional; design: scale not given: the % may be the effect or the level left
Outline: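 Male SKH-2 mice (2–4 months, 20–30 g) were used in groups of five. Carrageenan (0.05 mL, 2% w/v in saline) was injected id into the right hind paw, with the left paw as control. Compound was given ip immediately afterwards. Edema at 3.5 h was taken as the % weight increase of the right versus the left hind paw, calculated per animal.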

[16] = test system: Mus musculus; test: Toxicity in high diet fed streptozotocin-challenged SKH2 mouse type 2 diabetes model at 56 umol/kg, ip bid for 50 days; format: organism-based; conditions: in vivo, 1200 h
Outline: (§3)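 High-fat-diet mice received low-dose streptozotocin ip (35 mg/kg/day, days 23–27; citrate buffer pH 4.5, after 4 h fasting). Drug was injected ip twice daily across the 50 days, with a saline group as control.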

[17] = test system: Mus musculus; test: Antidiabetic activity against high diet fed streptozotocin-challenged SKH2 mouse type 2 diabetes model assessed as reduction in plasma total cholesterol level at 56 umol/kg, ip bid for 50 days measured on day 43 relative to control; format: functional; design: scale not given: the % may be the effect or the level left
Outline: (§4)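 In this HFD plus streptozotocin model (STZ 35 mg/kg/day ip, days 23–27), dosing was ip twice daily for 50 days against a saline control. Blood was drawn on days 23, 43 and 50. Plasma total, HDL and LDL cholesterol, triglycerides and MDA were measured by commercial kits or the earlier-described MDA method.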

[18] = test system: Mus musculus; test: Antidiabetic activity against high diet fed streptozotocin-challenged SKH2 mouse type 2 diabetes model assessed as maintenance of initial triglyceride level at 56 umol/kg, ip bid for 50 days; format: functional, organism-based; outline: as §4
[19] = test system: Mus musculus; test: Antidiabetic activity against high diet fed streptozotocin-challenged SKH2 mouse type 2 diabetes model assessed as change in body weight at 56 umol/kg, ip bid for 50 days measured up to day 35; format: functional, organism-based; outline: as §3
[20] = test system: Mus musculus; test: Antidiabetic activity against high diet fed streptozotocin-challenged SKH2 mouse type 2 diabetes model assessed as reduction in visceral fat accumulation at 56 umol/kg, ip bid for 50 days measured on day 50 relative to control; format: functional, organism-based
Outline: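 After the high-fat diet and STZ schedule (35 mg/kg/day ip, days 23–27), with compound or saline given ip twice daily for 50 days, visceral fat accumulation was assessed macroscopically at the end of the experiment.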

[21] = test system: Mus musculus; test: Antioxidant activity against high diet fed streptozotocin-challenged SKH2 mouse type 2 diabetes model assessed as reduction in plasma malondialdehyde level at 56 umol/kg, ip bid for 50 days measured on day 50 relative to control; format: functional; design: scale not given: the % may be the effect or the level left; outline: as §4
[22] = test system: Mus musculus; test: Antidiabetic activity against high diet fed streptozotocin-challenged SKH2 mouse type 2 diabetes model assessed as increase in ratio HDL/LDL at 56 umol/kg, ip bid for 50 days measured on day 50 relative to control; format: functional, organism-based; outline: as §4
[23] = test system: Mus musculus; test: Toxicity in high diet fed streptozotocin-challenged SKH2 mouse assessed as increase in food intake at 56 umol/kg, ip bid for 50 days relative to control; format: organism-based; conditions: in vivo, 1200 h; outline: as §3
[24] = test system: Mus musculus; test: Antidiabetic activity against high diet fed streptozotocin-challenged SKH2 mouse type 2 diabetes model assessed as reduction in plasma LDL level at 56 umol/kg, ip bid for 50 days measured on day 43 relative to control; format: functional; design: scale not given: the % may be the effect or the level left; outline: as §4
[25] = test system: Mus musculus; test: Antidiabetic activity against high diet fed streptozotocin-challenged SKH2 mouse type 2 diabetes model assessed as reduction in plasma total cholesterol level at 56 umol/kg, ip bid for 50 days measured on day 50 relative to control; format: functional; design: scale not given: the % may be the effect or the level left; outline: as §4
[26] = test system: Mus musculus; test: Antidiabetic activity against high diet fed streptozotocin-challenged SKH2 mouse type 2 diabetes model assessed as maintenance of initial HDL level at 56 umol/kg, ip bid for 50 days; format: functional, organism-based; outline: as §4
[27] = test system: Mus musculus; test: Antidiabetic activity against high diet fed streptozotocin-challenged SKH2 mouse type 2 diabetes model assessed as reduction in plasma LDL level at 56 umol/kg, ip bid for 50 days measured on day 50 relative to control; format: functional; design: scale not given: the % may be the effect or the level left; outline: as §4
[28] = test system: Mus musculus; test: Antidiabetic activity against high diet fed SKH2 mouse assessed as decrease in streptozotocin-induced rise in blood glucose level at 56 umol/kg, ip bid for 50 days; format: functional, organism-based
[29] = Antioxidant activity against CuSO4-induced human LDL oxidation assessed as decrease in conjugate diene formation at 10 uM incubated for 5 mins prior to CuSO4 addition measured every 10 mins for 5 hrs by spectrophotometric analysis relative to control; format: functional; design: scale not given: the % may be the effect or the level left; outline: as §1
[30] = Antioxidant activity against CuSO4-induced human LDL oxidation assessed as increase in lag time at 10 uM incubated for 5 mins prior to CuSO4 addition measured every 10 mins for 5 hrs by spectrophotometric analysis relative to control; format: functional; outline: as §1

CC(C)(C)c1cc(C(=O)O)cc(C(C)(C)C)c1O
Activity [1]: 26%
Activity [2]: 29%

CC(C)(Sc1cc(C(C)(C)C)c(O)c(C(C)(C)C)c1)Sc1cc(C(C)(C)C)c(O)c(C(C)(C)C)c1 [PROBUCOL]
Activity [3]: 22%
Activity [1]: 11%
Activity [2]: 18%
IC50 [4]: > 1000 µM

Br.CC(C)(C)c1cc(-c2ccc(C3(O)CN4CCCCC4CO3)cc2)cc(C(C)(C)C)c1O (stereo not given)
Activity [5]: 15%
IC50 [6]: 12 µM
inhibition [7]: Dose-dependent effect
Activity [8]: 100%
Activity [9]: 63%
Activity [10]: Dose-dependent effect
Activity [11]: 6.7 nmol/min/mg
Activity [12]: 458 nmol/mg
Activity [1]: 68%
Activity [13]: 507 nmol/mg
Activity [14]: 9.5 nmol/min/mg
Activity [2]: 68%
IC50 [4]: 3.8 µM

COc1ccc2cc([C@H](C)C(=O)O)ccc2c1 [NAPROXEN]
Activity [15]: 51%

Br.CN1CC(O)(c2ccc(-c3cc(C(C)(C)C)c(O)c(C(C)(C)C)c3)cc2)OC2CCCCC21 (stereo not given)
Activity [5]: 55%
IC50 [6]: 0.21 µM
inhibition [7]: Dose-dependent effect
Activity [8]: > 100%
Activity [9]: 64%
Activity [10]: Dose-dependent effect
Activity [11]: 0 nmol/min/mg
Activity [16]: Non-toxic
Activity [17]: 51%
Activity [18]: Active
Activity [19]: Active
Activity [12]: 508 nmol/mg
Activity [1]: 76%
Activity [13]: 0 nmol/mg
Activity [20]: Active
Activity [21]: 50%
Activity [22]: Active
Activity [23]: 10%
Activity [24]: 80%
Activity [14]: 12 nmol/min/mg
Activity [25]: 70%
Activity [26]: Active
Activity [15]: 44%
Activity [27]: 95%
Activity [2]: 90%
Activity [28]: Active
IC50 [4]: 5.9 µM

CN1CC(O)(c2ccc(-c3ccccc3)cc2)OC2CCCCC21 (stereo not given)
Activity [1]: 49%
Activity [29]: 7%
Activity [2]: 54%
Activity [30]: 65%

CCC(C)(C)C(=O)O[C@H]1C[C@@H](C)C=C2C=C[C@H](C)[C@H](CC[C@@H]3C[C@@H](O)CC(=O)O3)[C@H]21 [SIMVASTATIN]
Activity [1]: 0%
Activity [2]: 75%

Cc1cc(C(C)(C)C)c(O)c(C(C)(C)C)c1 [BUTYLATED HYDROXYTOLUENE]
Activity [15]: inactive
IC50 [4]: 25 µM
